According to publication PMC6226371 (Journal of medicinal chemistry, 2018):
Like-named read-outs stand apart in the source and are kept apart here. Each block holds one molecule with its values, some of them ahead of it.

Assays:
[1] = biological target: T1, hMC4R (Homo sapiens, UniProt P32245); assay type: cell-based
[2] = biological target: T1, hMC4R; experiment: PRESTO-Tango β-arrestin2 recruitment assay, HTLA cells transfected with hMC4R; assay type: cell-based
[3] = biological target: T1, hMC4R; experiment: AlphaScreen cAMP Schild analysis, inhibition of NDP-MSH agonist stimulation; assay type: cell-based; conditions: antagonism of NDP-MSH, pA2 = −log(Ki)
Outline: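 HEK293 cells stably expressing Flag-tagged hMC4R (calcium phosphate transfection, G418 selection), lifted with Versene, 10,000 cells/well in HBSS stimulation buffer (0.5 mM IBMX, 5 mM HEPES, 0.1% BSA, pH 7.4).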

[4] = biological target: mMC4R-NanoLuc and mMC4R-HaloTag homodimer (Mus musculus, UniProt P56450); experiment: NanoBRET ligand-induced response of the mMC4R homodimer; assay type: cell-based
mMC4R-NanoLuc and mMC4R-HaloTag homodimer, sequence (P56450 whole entry): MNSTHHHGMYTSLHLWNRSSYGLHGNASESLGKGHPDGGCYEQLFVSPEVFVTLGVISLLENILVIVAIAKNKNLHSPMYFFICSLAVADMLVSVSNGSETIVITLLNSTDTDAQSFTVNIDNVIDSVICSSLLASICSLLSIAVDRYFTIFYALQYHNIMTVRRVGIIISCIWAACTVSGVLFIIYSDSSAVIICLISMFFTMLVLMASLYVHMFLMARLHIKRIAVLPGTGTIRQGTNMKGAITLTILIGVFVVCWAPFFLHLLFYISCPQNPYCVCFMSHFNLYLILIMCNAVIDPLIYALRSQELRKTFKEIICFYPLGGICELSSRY
mMC4R-NanoLuc and mMC4R-HaloTag homodimer, sequence (P56450 whole entry): as above

[5] = biological target: human melanocortin-4 receptor (hMC4R-Flag) (human) (UniProt P32245)
human melanocortin-4 receptor (hMC4R-Flag) (human), sequence (P32245 whole entry): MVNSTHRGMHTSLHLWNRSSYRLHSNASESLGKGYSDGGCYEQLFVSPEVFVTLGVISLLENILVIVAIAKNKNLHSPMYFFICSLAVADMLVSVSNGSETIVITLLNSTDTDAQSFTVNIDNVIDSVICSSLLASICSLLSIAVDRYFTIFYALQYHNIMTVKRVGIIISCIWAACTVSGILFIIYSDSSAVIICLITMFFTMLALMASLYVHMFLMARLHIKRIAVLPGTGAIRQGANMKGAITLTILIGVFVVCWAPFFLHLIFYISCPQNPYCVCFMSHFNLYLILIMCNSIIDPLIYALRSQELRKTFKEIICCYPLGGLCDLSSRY

[6] = test system: hMC4R; conditions: 1 µM, not significant; cited from earlier work

T1 sequence (P32245 whole entry): as above

Molecule: CC(=O)NCCCOCCOCCOCCCNC(=O)COCC(=O)N[C@@H](Cc1c[nH]cn1)C(=O)N[C@H](Cc1ccccc1)C(=O)N[C@@H](CCCNC(=N)N)C(=O)N[C@@H](Cc1c[nH]c2ccccc12)C(N)=O [CJL-1–116]
EC50 [1]: 2 ± 0.3 nM | EC50 [2]: 140 ± 70 nM | fold increase in β-arrestin recruitment potency compared to CJL-1–14 ([2]; hMC4R): < 3 fold

Molecule: Ac-His-DNal(2ʹ)-Arg-Trp-NH2 [CJL-1–80]
cAMP signaling, % of maximal signal at 10 µM compared to control NDP-MSH maximal signal ([1]; hMC4R, at 10 µM): 50% | pA2 (Schild analysis) [3]: 7.82±0.03 | β-Arrestin recruitment, % of maximal signal at 10 µM compared to control NDP-MSH maximal signal ([2]; hMC4R): 30% at 10 µM | β-Arrestin recruitment, % of maximal signal at 10 µM compared to control NDP-MSH maximal signal ([2]; hMC4R, listed as Ac-His-DNal(2ʹ)-Arg-Trp-NH2): 30% | change in BRET signal from basal levels ([4]; 10^−5, 10^−7 and 10^−9 M): no significant changes

Molecule: NDP-MSH (peptide)
cAMP signaling EC50 (AlphaScreen, HEK293 cells stably expressing hMC4R) [5]: 0.06 nM

Second part, led by results:

cAMP pharmacology ([1]; hMC4R): single digit nanomolar potent agonists
Molecule: CC(=O)N[C@@H](Cc1c[nH]cn1)C(=O)N[C@H](Cc1ccc2ccccc2c1)C(=O)N[C@@H](CCCNC(=N)N)C(=O)N[C@@H](Cc1c[nH]c2ccccc12)C(=O)N1CCC[C@H]1C(=O)NCC(=O)N1CCC[C@H]1C(=O)NCC(=O)N1CCC[C@H]1C(=O)NCC(=O)N1CCC[C@H]1C(=O)NCC(=O)N1CCC[C@H]1C(=O)NCC(=O)N1CCC[C@H]1C(=O)NCC(=O)N[C@@H](Cc1c[nH]cn1)C(=O)N[C@H](Cc1ccccc1)C(=O)N[C@@H](CCCNC(=N)N)C(=O)N[C@@H](Cc1c[nH]c2ccccc12)C(N)=O [CJL-1–63]

cAMP pharmacology ([1]; hMC4R): single digit nanomolar potent agonists
Molecule: CC(=O)N[C@@H](Cc1c[nH]cn1)C(=O)N[C@H](Cc1ccc2ccccc2c1)C(=O)N[C@@H](CCCNC(=N)N)C(=O)N[C@@H](Cc1c[nH]c2ccccc12)C(=O)NCCCOCCOCCOCCCNC(=O)COCC(=O)NCCCOCCOCCOCCCNC(=O)COCC(=O)N[C@@H](Cc1c[nH]cn1)C(=O)N[C@H](Cc1ccccc1)C(=O)N[C@@H](CCCNC(=N)N)C(=O)N[C@@H](Cc1c[nH]c2ccccc12)C(N)=O [CJL-5–74]

cAMP signaling EC50 (AlphaScreen, HEK293 cells stably expressing hMC4R) [5]: 0.03 nM
Molecule: MTII (peptide)

reduction in BRET signal compared to basal signal ([4]; ligand at 10 µM): 15%
Molecule: α-MSH [reference compound]
decrease of mean BRET signal compared to basal BRET signal [6]: approximately 20%
